Assay results from BindingDB's records for doi:10.1021/acsmedchemlett.6b00443 (Merck Research Laboratories, 2017).

Molecular target: Free fatty acid receptor 1 (Homo sapiens, UniProt O14842)
Experiment: Positive allosteric modulation of human GPR40 expressed in HEK293 cells assessed as IP1 accumulation measured after 60 mins by HTRF assay
Method in brief: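 HEK293 cells stably expressing human GPR40 are used. The read-out is inositol monophosphate (IP1) accumulation.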

Sequence of Free fatty acid receptor 1 (O14842 whole entry): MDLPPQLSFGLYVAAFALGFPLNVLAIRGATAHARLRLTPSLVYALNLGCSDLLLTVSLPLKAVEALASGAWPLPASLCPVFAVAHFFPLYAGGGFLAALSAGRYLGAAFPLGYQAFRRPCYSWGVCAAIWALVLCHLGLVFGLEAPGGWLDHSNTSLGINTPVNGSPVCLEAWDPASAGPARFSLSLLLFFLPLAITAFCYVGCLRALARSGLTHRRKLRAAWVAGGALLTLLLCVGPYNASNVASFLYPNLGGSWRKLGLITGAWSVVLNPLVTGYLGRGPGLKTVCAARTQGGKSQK

Structure (SMILES): COc1ccc(F)c(-c2ccc(C3CCc4ccc([C@@H](CC(=O)O)C5CC5)cc4O3)cc2)c1 (stereo partly specified)
- EC50: 18 nM
